Assay results: ChEMBL document CHEMBL4020708, “Studies of CDK 8/19 inhibitors: Discovery of novel and selective CDK8/19 dual inhibitors and elimination of their CYP3A4 time-dependent inhibition potential” (Bioorg Med Chem, 2017)
≈ marks a conversion by molar mass, not a printed value. Calls of active or inactive are those of the source. The calls are words filed in the database; no cut-off is given here.

Assays:
[1] = target: T1, Cyclin-dependent kinase 8 (Homo sapiens, UniProt P49336); assay: Inhibition of CDK8 in human SW480 cells assessed as reduction in STAT1 phosphorylation at Ser727 residues up to 30 nM after 1 day by Western blot method; assay type: cell-based
T1 sequence (P49336 whole entry): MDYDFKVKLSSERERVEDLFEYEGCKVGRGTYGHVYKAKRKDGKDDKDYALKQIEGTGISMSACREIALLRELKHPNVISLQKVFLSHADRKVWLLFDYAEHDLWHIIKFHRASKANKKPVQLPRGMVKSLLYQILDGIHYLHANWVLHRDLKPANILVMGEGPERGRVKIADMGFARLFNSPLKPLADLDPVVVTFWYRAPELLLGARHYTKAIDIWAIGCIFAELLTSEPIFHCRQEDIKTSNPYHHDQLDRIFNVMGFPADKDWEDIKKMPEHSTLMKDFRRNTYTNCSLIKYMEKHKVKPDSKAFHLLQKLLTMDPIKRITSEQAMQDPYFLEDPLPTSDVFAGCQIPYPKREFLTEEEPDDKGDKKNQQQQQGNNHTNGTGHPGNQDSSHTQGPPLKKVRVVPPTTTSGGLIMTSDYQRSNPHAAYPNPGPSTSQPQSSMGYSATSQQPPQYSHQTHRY
Outline: (§1)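 Cell pellets were lysed in 62.5 mM Tris-Cl (pH 7.5), 1% SDS and 5% glycerol, then boiled at 95 °C for 5 min. 5 ug total protein was run on SDS-polyacrylamide gels, transferred and probed for total STAT1 and phospho-STAT1 Ser727. Detection used HRP-conjugated secondary antibodies and ECL plus chemiluminescence.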

[2] = AUC (0 to 8 hrs) in mouse at 1 mg/kg, po administered as cassette dose by LC/MS/MS analysis; assay type: ADME, organism-based; parameters: time < 8 hr, dose 1 mg/kg, route oral; conditions: in vivo
Outline: (§2)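 Cassette dosing to non-fasted mice, 1 mg/kg po (0–8 h). Plasma obtained from blood by centrifugation, deproteinized with acetonitrile, centrifuged, and the supernatant analysed by LC/MS/MS.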

[3] = target: T1, Cyclin-dependent kinase 8; assay: Inhibition of CDK8 in human EOL1 cells assessed as reduction in STAT1 phosphorylation at Ser727 residues up to 30 nM after 1 day by Western blot method; assay type: cell-based; outline: as §1
EOL1 = assay: Antiproliferative activity against human EOL-1 cells after 168 hrs by Celltiter-Glo luminescent assay; assay type: functional; conditions: EOL1, 168 h
Outline: (§3)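 Cells seeded at 5×10^2 per well. Compound added 24 h later at an appropriate concentration and incubated 168 h. Viability read by CellTiter-Glo luminescence after 20 min. Nuclear count by CyQuant Direct fluorescence after 1 h.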

Liver [4] = assay: Intrinsic clearance in mouse liver microsomes at 1 umol/L after 15 to 30 mins in presence of NADPH by LC/MS/MS analysis; assay type: ADME, microsome; conditions: 1 µM
Outline: (§4)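 Human or mouse liver microsomes at 0.2 mg/mL protein in 50 mmol/L phosphate buffer pH 7.4 with 1 μmol/L compound. Reaction started with an NADPH-generating system and stopped at 15 and 30 min with acetonitrile. LC/MS/MS readout. Intrinsic clearance taken as initial metabolic velocity (slope of concentration-time) divided by compound concentration.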

[5] = target: T1, Cyclin-dependent kinase 8; assay: Inhibition of CDK8 in human SW480 cells assessed as reduction in IFN-gamma induced STAT1 phosphorylation at Ser727 residues preincubated for 2 hrs followed by IFN-gamma addition measured after 1 hr by In-cell western assay; assay type: cell-based
Outline: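 SW480 cells kept in L-15 with 10% FBS at 37 °C and plated at 6000 cells/well overnight. Compound applied 2 h, then 10 ng/mL IFN-γ for 1 h. Cells fixed, permeabilized and blocked, then probed overnight at 4 °C with anti-pSTAT1 Ser727. IRDye 800CW secondary plus DRAQ5 for DNA, Odyssey imaging.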

RPMI-8226 [6] = assay: Antitumor activity against human RPMI8226 cells xenografted in C.B17/Icr-scid/scid Jcl mouse assessed as tumor growth at 30 mg/kg, po bid after 2 weeks relative to control; assay type: functional
Outline: (§5)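 Female C.B17/Icr-scid/scid Jcl mice, five weeks old, implanted sc in one flank with 1×10^7 RPMI-8226 cells in HBSS:Matrigel 1:1. When tumors reached about 80–140 mm³, dosed po b.i.d. at 15 or 30 mg/kg for 14 days. Caliper volume (0.5×length×width²) and body weight measured twice weekly. Tumor growth expressed as T/C vs vehicle. Mean ± se.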

Liver [7] = assay: Intrinsic clearance in human liver microsomes at 1 umol/L after 15 to 30 mins in presence of NADPH by LC/MS/MS analysis; assay type: ADME, microsome; conditions: 1 µM; outline: as §4
[8] = MRT in mouse at 1 mg/kg, po administered as cassette dose measured up to 8 hrs by LC/MS/MS analysis; assay type: ADME, organism-based; conditions: in vivo; outline: as §2
[9] = Cmax in mouse at 1 mg/kg, po administered as cassette dose measured up to 8 hrs by LC/MS/MS analysis; assay type: ADME, organism-based; parameters: dose 1 mg/kg, route oral; conditions: in vivo; outline: as §2
Mus musculus [10] = assay: Toxicity in C.B17/Icr-scid/scid Jcl mouse xenografted with human RPMI8226 cells assessed as change in body weight at 30 mg/kg, po bid after 2 weeks relative to control; assay type: organism-based; conditions: in vivo, 336 h; outline: as §5
[11] = target: T1, Cyclin-dependent kinase 8; assay: Inhibition of CDK8 in human RPMI8226 cells assessed as reduction in STAT1 phosphorylation at Ser727 residues up to 30 nM after 1 day by Western blot method; assay type: cell-based; outline: as §1
RPMI-8226 [12] = assay: Antitumor activity against human RPMI8226 cells xenografted in C.B17/Icr-scid/scid Jcl mouse assessed as tumor growth at 15 mg/kg, po bid after 2 weeks relative to control; assay type: functional; outline: as §5
[13] = Solubility of the compound at pH 6.8; assay type: physicochemical; conditions: buffer
Outline: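 Compound added from DMSO solution to JP 2nd disintegration fluid (pH 6.8) and incubated. Precipitate removed by filtration, and filtrate concentration measured by plate reader or HPLC.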

CYP3A4 = CYP3A4 (Homo sapiens, UniProt P08684); assay: Time-dependent inhibition of CYP3A4 in human liver microsomes assessed as reduction in testosterone to 6beta-hydroxytestosterone conversion by measuring remaining activity at 30 uM preincubated for 60 mins followed by testosterone addition measured after 20 mins in presence of NADPH by UPLC analysis relative to control; assay type: ADME; conditions: probe testosterone (6beta-hydroxylation), read-out: Activity
CYP3A4, sequence (P08684 whole entry): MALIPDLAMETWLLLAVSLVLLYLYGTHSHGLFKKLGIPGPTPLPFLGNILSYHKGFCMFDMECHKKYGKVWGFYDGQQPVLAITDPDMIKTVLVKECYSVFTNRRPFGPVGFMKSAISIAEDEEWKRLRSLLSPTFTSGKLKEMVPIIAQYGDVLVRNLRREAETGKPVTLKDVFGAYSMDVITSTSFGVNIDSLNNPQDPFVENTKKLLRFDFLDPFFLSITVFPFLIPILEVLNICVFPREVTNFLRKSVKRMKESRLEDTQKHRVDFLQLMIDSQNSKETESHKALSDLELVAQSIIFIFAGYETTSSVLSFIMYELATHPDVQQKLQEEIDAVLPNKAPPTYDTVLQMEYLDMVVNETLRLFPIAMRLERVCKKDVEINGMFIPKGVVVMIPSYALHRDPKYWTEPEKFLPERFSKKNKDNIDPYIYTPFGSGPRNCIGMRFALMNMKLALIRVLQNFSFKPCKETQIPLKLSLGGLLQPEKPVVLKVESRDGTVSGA
Outline: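 Compound at 30 μM preincubated with human liver microsomes in phosphate buffer pH 7.4 at 37 °C for 0 or 60 min with an NADPH-generating system. Testosterone then added for 20 min, and 6β-hydroxytestosterone measured by UPLC. Activity expressed as % of DMSO control; % remaining taken after 60 min preincubation.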

[14] = Oral bioavailability in mouse at 1 mg/kg administered as cassette dose measured up to 8 hrs by LC/MS/MS analysis; assay type: ADME, organism-based; conditions: in vivo
Outline: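 Bioavailability from mouse cassette dosing, 0.1 mg/kg iv and 1 mg/kg po, non-fasted animals. Plasma was deproteinized with acetonitrile and compound quantified by LC/MS/MS.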

Mus musculus [15] = assay: Toxicity in C.B17/Icr-scid/scid Jcl mouse xenografted with human RPMI8226 cells assessed as change in body weight at 15 mg/kg, po bid after 2 weeks; assay type: organism-based; conditions: in vivo, 336 h; outline: as §5
CDK8/Cyclin C = CDK8/Cyclin C (Homo sapiens, UniProt P49336); assay: Inhibition of kinase tracer 236 binding to full length N terminal GST-tagged human CDK8 (1 to 464 end residues) /CycC ( 1 to 283 end residues) expressed in baculovirus expression system after 60 min by TR-FRET assay
CDK8/Cyclin C, sequence (P49336 whole entry): as the sequence (P49336 whole entry) above
CDK8/Cyclin C, sequence (P24863 whole entry, further chain): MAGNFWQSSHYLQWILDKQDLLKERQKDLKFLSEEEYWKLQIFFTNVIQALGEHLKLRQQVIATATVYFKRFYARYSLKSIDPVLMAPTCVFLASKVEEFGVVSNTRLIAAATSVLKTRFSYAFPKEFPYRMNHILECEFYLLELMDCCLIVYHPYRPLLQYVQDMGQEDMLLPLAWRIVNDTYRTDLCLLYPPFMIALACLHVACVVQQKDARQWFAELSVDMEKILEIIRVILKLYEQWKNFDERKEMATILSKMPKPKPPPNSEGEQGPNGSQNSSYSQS
Outline: (§6)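 TR-FRET ligand displacement using 20 nM GST-CDK8/CycC or GST-CDK19/CycC, 20 nM Kinase Tracer 236 and Tb-anti-GST antibody. Buffer 25 mM HEPES, 10 mM MgCl₂, 2 mM DTT, 0.01% Tween-20. Incubated 60 min at rt.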

RPMI-8226 [16] = assay: Antiproliferative activity against human RPMI8226 cells after 168 hrs by Celltiter-Glo luminescent assay; assay type: functional; conditions: RPMI-8226, 168 h; outline: as §3
Mus musculus [17] = assay: In vivo inhibition of STAT1 phosphorylation at Ser727 residues in C.B17/Icr-scid/scid Jcl mouse xenografted with human RPMI8226 cells at 15 to 30 mg/kg, po bid treated for 2 weeks measured over 2 to 8 hrs post dose by Western blot analysis; assay type: functional, organism-based
Outline: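 Xenografted mice dosed po b.i.d. at 15 or 30 mg/kg for 2 weeks, sampled 2 h and 8 h post-dose on the final day. Samples lysed in Tris-SDS-glycerol buffer and boiled 95 °C for 5 min. 5 ug protein run on SDS-PAGE and blotted for STAT1 and phospho-STAT1 Ser727. HRP secondary with ECL detection.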

[18] = target: Cyclin-C/Cyclin-dependent kinase 19 (Homo sapiens, UniProt Q9BWU1); assay: Inhibition of kinase tracer 236 binding to GST-tagged CDK19/CycC (unknown origin) after 60 min by TR-FRET assay; assay type: protein-complex assay; outline: as §6
Cyclin-C/Cyclin-dependent kinase 19, sequence (Q9BWU1 whole entry): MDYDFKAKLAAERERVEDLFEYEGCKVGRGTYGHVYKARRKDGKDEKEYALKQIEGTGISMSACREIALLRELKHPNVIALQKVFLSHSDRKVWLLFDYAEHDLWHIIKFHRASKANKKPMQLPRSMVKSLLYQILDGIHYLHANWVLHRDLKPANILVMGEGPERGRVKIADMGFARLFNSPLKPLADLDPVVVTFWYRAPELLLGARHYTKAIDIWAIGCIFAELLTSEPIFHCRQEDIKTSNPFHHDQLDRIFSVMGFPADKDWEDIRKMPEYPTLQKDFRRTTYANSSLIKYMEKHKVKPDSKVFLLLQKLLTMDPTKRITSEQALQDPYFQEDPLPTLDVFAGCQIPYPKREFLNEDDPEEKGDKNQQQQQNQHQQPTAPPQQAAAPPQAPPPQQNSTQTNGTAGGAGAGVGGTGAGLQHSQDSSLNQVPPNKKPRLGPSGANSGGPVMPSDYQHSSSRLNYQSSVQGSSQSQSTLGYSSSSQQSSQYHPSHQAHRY
Cyclin-C/Cyclin-dependent kinase 19, sequence (P24863 whole entry, further chain): as the sequence (P24863 whole entry, further chain) above

[19] = Total clearance in mouse at 1 mg/kg, po administered as cassette dose measured up to 8 hrs by LC/MS/MS analysis; assay type: ADME, organism-based; conditions: in vivo
Plasma [20] = assay: Drug metabolism in mouse plasma assessed as formation of (E)-3-(4-(1H-pyrazol-4-yl)pyridin-3-yl)-N-(4-(morpholinomethyl)phenyl)acrylamide at 1 mg/kg, po administered as cassette dose measured up to 8 hrs by LC/MS/MS analysis; assay type: ADME, organism-based; conditions: in vivo; outline: as §2
Plasma [21] = assay: Drug metabolism in mouse plasma assessed as formation of (E)-N-(4-((2-hydroxyethylamino)methyl)phenyl)-3-(4-(1-methyl-1H-pyrazol-4-yl)pyridin-3-yl)acrylamide at 1 mg/kg, po administered as cassette dose measured up to 8 hrs by LC/MS/MS analysis; assay type: ADME, organism-based; conditions: in vivo; outline: as §2
Plasma [22] = assay: Drug metabolism in mouse plasma assessed as formation of (E)-3-(4-(1-methyl-1H-pyrazol-4-yl)pyridin-3-yl)-N-(4-((3-oxomorpholino)methyl)phenyl)acrylamide at 1 mg/kg, po administered as cassette dose measured up to 8 hrs by LC/MS/MS analysis; assay type: ADME, organism-based; conditions: in vivo; outline: as §2
Plasma [23] = assay: Drug metabolism in mouse plasma assessed as formation of (E)-4-(1-methyl-1H-pyrazol-4-yl)-3-(3-(4-(morpholinomethyl)phenylamino)-3-oxoprop-1-enyl)pyridine 1-oxide at 1 mg/kg, po administered as cassette dose measured up to 8 hrs by LC/MS/MS analysis; assay type: ADME, organism-based; conditions: in vivo; outline: as §2

| AUC(0-t) at 8 h [2] | intrinsic clearance (Liver [4]) | EC50 [5] | microsomal intrinsic clearance (Liver [7]) | MRT [8] | Cmax [9] | solubility [13] | activity at 20 min, 30 µM (CYP3A4) | bioavailability [14] | IC50 (CDK8/Cyclin C) | SMILES | other results |
| --- | --- | --- | --- | --- | --- | --- | --- | --- | --- | --- | --- |
| 370 ng·h/mL | 97 µL/min/mg | 8.4 nM | 15 µL/min/mg | 1.6 h | 321 ng/mL | 30 µg/mL (≈ 68.9 µM) | 99% | 22.5% | 2.5 nM | O=C(/C=C/c1cnccc1-c1cnn(C2CC2)c1)Nc1ccc(CN2CC(F)(F)C2)cc1 | inhibition [1]: Active; inhibition [3]: Active; GI50 (EOL1): 6.5 nM; T/C (RPMI-8226 [6]): -2%; Activity (Mus musculus [10]): 12%; inhibition [11]: Active; T/C (RPMI-8226 [12]): 29%; Activity (Mus musculus [15]): Non-Toxic; GI50 (RPMI-8226 [16]): 21 nM; inhibition (Mus musculus [17]): Active |
| 76.9 ng·h/mL | 77 µL/min/mg | 13 nM | 22 µL/min/mg | 1.5 h | 47.5 ng/mL | 68 µg/mL (≈ 169 µM) | 81% | 21.9% | 6.5 nM | Cn1cc(-c2ccncc2/C=C/C(=O)Nc2ccc(CN3CCOCC3)cc2)cn1 | IC50 [18]: 15 nM; CL/F [19]: 49.5 mL/min/kg; Drug metabolism (Plasma [20]): Metabolite_Detected; Drug metabolism (Plasma [21]): Metabolite_Detected; Drug metabolism (Plasma [22]): Metabolite_Detected; Drug metabolism (Plasma [23]): Metabolite_Detected |
